RGS4 act = RGS4 potentiators or activators, primary screen, cell-based, HEK293 M3R inducible RGS4, calcium flux; carbachol calcium flux Fluo4; active compounds read low; hit rate 0.92% among 310,000; AID 463111, 2010; B-score at 10 µM;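 active means B-score of the integrated calcium signal more than 4 SD below the library mean, with starting fluorescence not abnormally high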;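 further: negative B-score means reduced calcium response which marks RGS4 activation or potentiation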
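Test system: HEK293 cells with stable M3R and inducible RGS4; also added: carbachol at ECmax as muscarinic agonist stimulus; schedule: dye loading 30 min 37 °C, buffer rest 30 min RT; technique: kinetic calcium fluorescence imaging with Fluo4-AM dye, 2 µM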
MrgX1 agonist = agonists of human MrgX1 receptor, primary screen, HEK293 cells, Fluo-4 calcium flux | B-score at 10 µM | Fluo-4 calcium fluorescence, agonist mode; active compounds read high | AID 588627, 2011 | Mas-related G-protein coupled receptor member X1 (Homo sapiens), Q96LB2 | hit rate 0.44% among 310,000;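 active means calcium response B-score plate-corrected fluorescence ratio at least 3 library SD, with starting fluorescence B-score inside 5 SD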
Target sequence (Q96LB2 whole entry, looked up): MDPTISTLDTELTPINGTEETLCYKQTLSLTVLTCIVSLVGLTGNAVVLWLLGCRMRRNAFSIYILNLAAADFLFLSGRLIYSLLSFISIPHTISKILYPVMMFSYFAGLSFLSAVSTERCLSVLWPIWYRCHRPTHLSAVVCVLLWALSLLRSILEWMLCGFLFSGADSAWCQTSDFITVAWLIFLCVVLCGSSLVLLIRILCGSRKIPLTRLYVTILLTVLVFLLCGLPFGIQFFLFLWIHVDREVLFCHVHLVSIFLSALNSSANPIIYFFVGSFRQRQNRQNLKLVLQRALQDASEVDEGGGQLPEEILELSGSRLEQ
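Test system: HEK293 cells stably expressing human MrgX1 receptor; amount: 15,000 cells per well; doses: compound delivered in addition one of three; times: overnight plating before 1 h dye loading; detection: Fluo-4 NW calcium-flux fluorescence, kinetic read; read-out basis: B-scored fluorescence response ratio; controls: positive and negative controls per plate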
RGS4 inh = RGS4 inhibitors, primary screen, cell-based, HEK293 M3R inducible RGS4, calcium flux; Regulator of G-protein signaling 4 (Homo sapiens), P49798; Fluo-4 calcium flux; active compounds read high; triggered by carbachol at its EC20; hit rate 0.45% among 310,000; B-score at 10 µM;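 active means B-score, a plate-corrected calcium signal, over three deviations above library mean, with baseline fluorescence within five deviations of library mean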;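 further: RGS4 expression induced by doxycycline in cells with stable M3 receptor; B-score is computed from the integrated fluorescence ratio over baseline after carbachol; higher B-score means a larger calcium signal and so more RGS4 inhibition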
Target sequence (P49798 whole entry, looked up): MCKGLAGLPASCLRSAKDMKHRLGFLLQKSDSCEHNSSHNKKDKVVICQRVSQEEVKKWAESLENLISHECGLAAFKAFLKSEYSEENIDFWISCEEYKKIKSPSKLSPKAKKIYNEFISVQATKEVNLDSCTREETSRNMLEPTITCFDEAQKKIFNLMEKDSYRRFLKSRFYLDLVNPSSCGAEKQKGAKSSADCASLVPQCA
MrgX1 antagonist = antagonists of human MrgX1 receptor, primary screen, HEK293 cells, Fluo-4 calcium flux. B-score at 10 µM. BAM8-22 antagonism; active compounds read low. hit rate 1.3% among 310,000;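 active means calcium-response B-score plate-corrected more than 3 library SD below zero, starting fluorescence within 5 deviations, no agonist response on first addition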;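 further: peak minus trough fluorescence over baseline after final BAM8-22 challenge near maximal dose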
MrgX1 allo act = positive allosteric modulators of MrgX1, primary screen, HEK293 cells, Fluo-4 calcium flux | Mas-related G-protein coupled receptor member X1 (Homo sapiens), Q96LB2 | FDSS; active compounds read high | B-score at 10 µM | hit rate 0.63% among 310,000 | AID 588675, 2011;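 active means plate-corrected calcium response at least 3 library SD above typical, normal starting fluorescence, not activating the receptor alone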;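 further: compound read alongside a low EC10 to EC30 dose of BAM8-22 agonist; peak minus trough fluorescence over baseline measured at the second addition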
Hits are given with their value. This is a sample that favours compounds with a hit; in the whole collection about 3.5% have one here.

How did O=C(Nc1c(C(=O)N2CCOCC2)cnn1-c1ccccc1)c1ccc(F)cc1 do in these assays?
RGS4 act: inactive; MrgX1 agonist: inactive; RGS4 inh: inactive; MrgX1 antagonist: inactive; MrgX1 allo act: inactive

How did CC(C)(Oc1ccc(Cl)cc1)C(=O)NC1CCN(Cc2ccccc2)CC1 do in these assays?
RGS4 act: -7.03; MrgX1 agonist: inactive; RGS4 inh: inactive; MrgX1 antagonist: inactive; MrgX1 allo act: inactive

Results for O=[N+]([O-])c1ccccc1S(=O)(=O)N1CCN(C2CCN(Cc3ccccc3)CC2)CC1 ?
RGS4 act: -7.3; MrgX1 agonist: inactive; RGS4 inh: inactive; MrgX1 antagonist: inactive; MrgX1 allo act: inactive

Results for Cc1ccc(C)c(NC(=O)C(C)N2C(=O)c3ccccc3C2=O)c1 (configuration not stated) ?
RGS4 act: inactive; MrgX1 agonist: inactive; RGS4 inh: inactive; MrgX1 antagonist: inactive; MrgX1 allo act: inactive

Results for O=S(=O)(CCSc1ccccn1)c1nc2ccccc2s1 ?
RGS4 act: inactive; MrgX1 agonist: 34; RGS4 inh: inactive; MrgX1 antagonist: inactive; MrgX1 allo act: inactive

How did Oc1[nH]c2ccccc2c1N=Nc1ncnc2c1oc1ccccc12 do in these assays?
RGS4 act: inactive; MrgX1 agonist: inactive; RGS4 inh: inactive; MrgX1 antagonist: inactive; MrgX1 allo act: inactive

What do the screens show for `O=C(Nc1ccc(Br)cc1)NC1CCCCCCC1`?
RGS4 act: inactive; MrgX1 agonist: inactive; RGS4 inh: inactive; MrgX1 antagonist: inactive; MrgX1 allo act: inactive

What do the screens show for `COc1ccc(C(=O)NCCS(=O)(=O)NC2CCCC2)cc1`?
RGS4 act: inactive; MrgX1 agonist: inactive; RGS4 inh: inactive; MrgX1 antagonist: inactive; MrgX1 allo act: inactive

How did COc1ccc(S(=O)(=O)N(C)CC(=O)NCCC2=CCCCC2)cc1OC do in these assays?
RGS4 act: inactive; MrgX1 agonist: inactive; RGS4 inh: inactive; MrgX1 antagonist: -5.9; MrgX1 allo act: inactive

Results for COc1ccc(Cl)cc1NC(=O)CSc1nc(=O)n(CCN(C)C)c2c1CCCC2 ?
RGS4 act: inactive; MrgX1 agonist: inactive; RGS4 inh: inactive; MrgX1 antagonist: inactive; MrgX1 allo act: inactive

How did CCOc1ccccc1Oc1cn[nH]c1-c1ccc(O)cc1O do in these assays?
RGS4 act: inactive; MrgX1 agonist: inactive; RGS4 inh: inactive; MrgX1 antagonist: inactive; MrgX1 allo act: inactive

What do the screens show for `CN1CCN(CCCNC(=O)c2ccc(/C=C3/Sc4ccccc4N(Cc4cccc(Cl)c4)C3=O)cc2)CC1`?
RGS4 act: -7.66; RGS4 inh: inactive

Results for CCN(CC)C(=O)CN(c1cc2c(cc1OC)oc1ccccc12)S(=O)(=O)c1ccccc1 ?
MrgX1 agonist: inactive; MrgX1 antagonist: -9.1; MrgX1 allo act: inactive

What do the screens show for `Cc1ccc(-n2c(SCC(=O)Nc3ccc(N4CCOCC4)cc3)nc3ccccc3c2=O)cc1`?
RGS4 act: inactive; MrgX1 agonist: inactive; RGS4 inh: inactive; MrgX1 antagonist: inactive; MrgX1 allo act: inactive

How did CN(C)CCN(Cc1ccccc1)c1ccnc(N(C)C)c1C#N do in these assays?
RGS4 act: inactive; MrgX1 agonist: inactive; RGS4 inh: inactive; MrgX1 antagonist: inactive; MrgX1 allo act: inactive

How did O=C(c1ccc([N+](=O)[O-])cc1)N(Cc1ccc(Cl)cc1Cl)N1C(=O)CCCC1=O do in these assays?
RGS4 act: inactive; MrgX1 agonist: inactive; RGS4 inh: inactive; MrgX1 antagonist: inactive; MrgX1 allo act: inactive

Results for Cc1ccccc1C(OCCN(C(C)C)C(C)C)c1ccccc1 (configuration not stated) ?
RGS4 act: -8.6; MrgX1 agonist: inactive; RGS4 inh: inactive; MrgX1 antagonist: inactive; MrgX1 allo act: inactive

Results for O=C(Nc1nc2c(Br)cc(Br)cc2c(=O)s1)C1CCC1 ?
RGS4 act: inactive; MrgX1 agonist: inactive; RGS4 inh: inactive; MrgX1 antagonist: inactive; MrgX1 allo act: inactive

Results for CN1CCN(CCCNC(=O)c2ccc(/C=C3\Oc4ccccc4N(Cc4ccccc4F)C3=O)cc2)CC1 ?
RGS4 act: -8.27; MrgX1 agonist: inactive; RGS4 inh: inactive; MrgX1 antagonist: inactive; MrgX1 allo act: inactive

How did COc1ccccc1-c1nc2c(c(SCC(=O)N3CCCCC3)n1)Cc1c(CO)cnc(C)c1O2 do in these assays?
RGS4 act: -8.1; MrgX1 agonist: inactive; RGS4 inh: inactive; MrgX1 antagonist: inactive; MrgX1 allo act: inactive

How did COC(=O)c1cc2occc2n1Cc1nc(-c2ccc(Cl)cc2)oc1C do in these assays?
RGS4 act: -7.2; MrgX1 agonist: inactive; RGS4 inh: inactive; MrgX1 antagonist: inactive; MrgX1 allo act: inactive

How did COC(CNC(=O)CCc1c(C)nc2c(c(C)nn2-c2ccc(C)cc2)c1C)OC do in these assays?
RGS4 act: inactive; MrgX1 agonist: inactive; RGS4 inh: inactive; MrgX1 antagonist: inactive; MrgX1 allo act: inactive

How did CC(Oc1ccc(Cl)cc1Cl)c1nc(-c2ccc(NC(=O)c3cccnc3)cc2)no1 (configuration not stated) do in these assays?
RGS4 act: -7.86; MrgX1 agonist: inactive; RGS4 inh: inactive; MrgX1 antagonist: inactive; MrgX1 allo act: inactive

How did CCc1ccc(OCC(=O)NNC(=O)Cc2c(F)cccc2Cl)cc1 do in these assays?
RGS4 act: inactive; MrgX1 agonist: inactive; RGS4 inh: inactive; MrgX1 antagonist: -6.9; MrgX1 allo act: inactive

Results for Cc1ccc(C(=O)Nc2cccc(C(F)(F)F)c2)cc1NC(=O)c1csc(-c2ccncc2)n1 ?
RGS4 act: inactive; MrgX1 agonist: inactive; RGS4 inh: inactive; MrgX1 antagonist: inactive; MrgX1 allo act: inactive

Results for COc1ccccc1/C=C/C(=O)N1CCOCC1 ?
RGS4 act: -7.78; MrgX1 agonist: inactive; RGS4 inh: inactive; MrgX1 antagonist: inactive; MrgX1 allo act: inactive

How did O=[N+]([O-])c1ccc(-c2nc(-c3cccs3)c(-c3cccs3)[nH]2)cc1 do in these assays?
RGS4 act: -8.9; MrgX1 agonist: inactive; RGS4 inh: inactive; MrgX1 antagonist: inactive; MrgX1 allo act: inactive

What do the screens show for `Nc1nc2c(s1)COc1ccccc1-2`?
RGS4 act: inactive; MrgX1 agonist: inactive; RGS4 inh: inactive; MrgX1 antagonist: inactive; MrgX1 allo act: inactive

What do the screens show for `Cc1ccc(C(C)NC(=O)c2cc3cc(Br)ccc3oc2=N)cc1` (configuration not stated)?
RGS4 act: -9.15; MrgX1 agonist: inactive; RGS4 inh: inactive; MrgX1 antagonist: inactive; MrgX1 allo act: inactive

How did Cc1cccc(-n2cnc3cc([N+](=O)[O-])ccc32)c1 do in these assays?
RGS4 act: inactive; MrgX1 agonist: inactive; RGS4 inh: inactive; MrgX1 antagonist: inactive; MrgX1 allo act: 8.2

How did C=CCn1c(-c2ccc(OC)c(OC)c2)n[nH]c1=S do in these assays?
RGS4 act: inactive; MrgX1 agonist: inactive; RGS4 inh: inactive; MrgX1 antagonist: inactive; MrgX1 allo act: inactive

How did CCc1ccc(C2C(C#N)=C(N)C(C#N)(C#N)C3=CCC(C(C)(C)C)CC32)cc1 (configuration not stated) do in these assays?
RGS4 act: inactive; MrgX1 agonist: inactive; RGS4 inh: inactive; MrgX1 antagonist: -5.8; MrgX1 allo act: inactive
